Source: PubChem
COUP-TFII inh = blocks human COUP-TFII nuclear receptor. actives 0.7% (n = 370,000). P24468. inhibition, % at 8.6 µM. HEK293T NGFI-A luciferase reporter, luminescence. AID 686940;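 active = inhibition above a per-plate cutoff, mean inhibition of test wells between control levels plus 3 SD, cut at about 38% in these data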;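 also: cells cotransfected with COUP-TFII expression vector driving the NGFI-A reporter; 0% = median of COUP-TF2 test wells and 100% = reporter-only cells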
CHT PAM = allosteric activators of human choline transporter CHT; Q9GZV3; CHT-expressing cells, membrane potential dye, choline EC20; active compounds read high; LV-AA mutant CHT in HEK293 cells; B-score at 10 µM; actives 0.49% (n = 310,000); AID 488977;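 active = initial fluorescence not abnormally high and integrated response B-score, plate-corrected, over 3 SD above library mean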
CHT inh = inhibitors of human choline transporter CHT; CHT-expressing cells, membrane potential dye, choline response; active compounds read low; B-score at 10 µM; actives 0.86% (n = 310,000);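 active = B-score over 3 SD under the library average, and starting fluorescence ratio not unusually high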;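 also: choline stimulus applied at its EC90 after an EC20 pre-addition; B-score computed on integrated fluorescence ratio after choline addition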
NR2E3 ag-1 = activates human photoreceptor nuclear receptor NR2E3; inhibition of corepressor binding, % at 4.78 µM; GST-NR2E3/biotin-RetCOR TR-FRET, 1536-well; AID 2300; actives 0.12% (n = 320,000);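 active = percent inhibition above the cutoff of mean plus 3 SD of all tested compounds, set per screening campaign, cut at about 20% in these data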;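 also: 0% = DMSO wells and 100% = biotin wells as full block of FRET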
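Material: NR2E3–RetCOR corepressor complex / Amount: 1.35 nM GST-NR2E3 / Medium: Tris pH 7.5 / Compound: single nominal compound dose of 4.8 µM / Incubation: 5 h at 4 °C / Technique: TR-FRET, Eu(K)-anti-GST donor, streptavidin-D2 acceptor, ex 340, em 617/671 nm / Read-out basis: percent loss of FRET ratio relative to control wells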
GalR3 antag = human GalR3 antagonism | O60755 | HEK293 GalR3-CNG cAMP membrane potential fluorescence; galR3 body fused to GalR1 C-terminus | inhibition, % at 3 µM | actives 0.44% (n = 360,000);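 active = inhibition above the screen-wide average plus 3 SD, cut at about 13% in these data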;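 also: forskolin and galanin both at EC90 stimulate the cells; cAMP rise reported by CNG channel membrane potential dye signal; 0% = forskolin plus galanin with DMSO and 100% = forskolin alone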
Target sequence (O60755 1-299 limits assumed): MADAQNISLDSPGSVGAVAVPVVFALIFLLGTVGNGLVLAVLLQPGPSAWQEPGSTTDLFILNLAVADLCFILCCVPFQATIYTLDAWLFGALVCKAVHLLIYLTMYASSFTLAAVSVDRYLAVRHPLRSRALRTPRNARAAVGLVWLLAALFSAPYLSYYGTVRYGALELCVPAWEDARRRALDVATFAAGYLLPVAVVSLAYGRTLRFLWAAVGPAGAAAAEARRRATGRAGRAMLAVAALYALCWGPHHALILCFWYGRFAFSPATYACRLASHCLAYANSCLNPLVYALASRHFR
NR2E3 ag-2 = agonists of human NR2E3 nuclear receptor | AID 602229 | actives 0.35% (n = 360,000) | CHO-S Gal4-NCOR/VP16-NR2E3 two-hybrid, luciferase | inhibition of corepressor binding, % at 3.98 µM;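 active = inhibition above the mean of all tested compounds plus 3 SD, cut at about 70% in these data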;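 also: 0% = DMSO with NR2E3 transfected cells and 100% = cells lacking NR2E3 construct; higher means lower luciferase signal from less NR2E3 corepressor binding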
CHT act confirm = confirmation of human choline transporter (CHT) activators; shares compounds with CHT PAM; CHT-expressing cells, membrane potential dye fluorescence (FDSS); % of choline EC20–EC90 response window; HEK293 expressing CHT LV-AA mutant; choline added at its EC20; activation, % at 10 µM; actives 91% (n = 2,500);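 active = primary screen active, with duplicate mean activation above negative control mean plus 3 SD, cut at about 11% in these data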
HEK293 MP dye = CHT activator counter-screen hit in parental HEK293 cells; shares compounds with CHT PAM; actives 62% (n = 2,500); ratio readout change at 10 µM, hits read low; membrane potential dye fluorescence (FDSS); measured after EC20 choline addition;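 active = duplicate-averaged ratio beyond 3 SD from buffer wells, up or down, though filed actives are nearly all decreases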
Starred values were filed as active, the others as inactive. Compounds with a hit are over-represented: about 2.3% of the library has one in this group of screens.

`O=C(NCc1ccc2c(c1)OCO2)c1cc([N+](=O)[O-])ccc1N1CCCCC1` gave COUP-TFII inh 14, CHT PAM 9.2*, CHT inh inactive, NR2E3 ag-1 -1, GalR3 antag -4, NR2E3 ag-2 -38, CHT act confirm 51* and HEK293 MP dye inactive.
For CCCCN(C)C(=O)C1CCN(S(=O)(=O)c2ccc3[nH]c(=O)oc3c2)CC1 the results were COUP-TFII inh 14.
COc1ccc(OC)c(S(=O)(=O)N2CCC(C(=O)NCC3COCCO3)CC2)c1 (stereo not given) was read as COUP-TFII inh -3.
Screening Cc1sc2ncn3ncnc3c2c1C returned COUP-TFII inh 25, CHT PAM inactive, CHT inh inactive, NR2E3 ag-1 3, GalR3 antag -6 and NR2E3 ag-2 -13.
For Cc1ccc2c(c1)c(C)cc[n+]2Cc1ccccc1 the results were COUP-TFII inh 7, CHT PAM 9.8*, CHT inh inactive, NR2E3 ag-1 -3, GalR3 antag -11, NR2E3 ag-2 -10, CHT act confirm 42* and HEK293 MP dye -71*.
Nc1nc(N2CCN(C(=O)c3ccco3)CC2)nc2ccccc12 was read as COUP-TFII inh -55, CHT PAM 6.4*, CHT inh inactive, NR2E3 ag-1 -1, GalR3 antag -3, NR2E3 ag-2 -47, CHT act confirm 57* and HEK293 MP dye -58*.
Screening Cc1cc(Nc2ccccc2)n(-c2ccccc2)n1 returned COUP-TFII inh -2, CHT PAM inactive, CHT inh inactive, NR2E3 ag-1 3, GalR3 antag -4 and NR2E3 ag-2 -1.
For COc1ccc(-n2c(SCC(=O)Nc3ccccc3-c3ccccc3)nnc2-c2ccccc2)cc1 the results were COUP-TFII inh 11.
O=C(NCCCc1ccccc1)OC1CCC12CCC(c1ccccc1)CC2 (stereo not given) was read as COUP-TFII inh 2.
Screening CCOc1ccccc1NC(=O)c1nc(S(=O)(=O)Cc2cccc(C)c2)ncc1Cl returned COUP-TFII inh -33, CHT PAM inactive, CHT inh inactive, NR2E3 ag-1 1, GalR3 antag 1 and NR2E3 ag-2 2.
Screening CCCC(CCC)C(=O)Nc1ccc2c(c1)N(C(=O)CN1CCN(C)CC1)c1ccccc1CC2 returned COUP-TFII inh -13, CHT PAM 6.7*, CHT inh inactive, NR2E3 ag-1 1, GalR3 antag -11, NR2E3 ag-2 12, CHT act confirm 29* and HEK293 MP dye inactive.
`CCOCCCn1c(=NC(C)=O)c(C#N)cc2c(=O)n3cccc(C)c3nc21` gave COUP-TFII inh -1, CHT PAM inactive, CHT inh inactive, NR2E3 ag-1 3, GalR3 antag -2, NR2E3 ag-2 -7, CHT act confirm 43* and HEK293 MP dye -62*.
For Cc1ccc2c(c1)nc(NCCCO)n2C the results were COUP-TFII inh -4, CHT PAM inactive, CHT inh inactive, NR2E3 ag-1 -1, GalR3 antag -1, NR2E3 ag-2 14, CHT act confirm 19* and HEK293 MP dye -41*.
`COCC(=O)N1[C@H](CO)[C@@H](c2ccc(-c3cccnc3)cc2)[C@H]1CN(C)S(=O)(=O)c1ccccc1[N+](=O)[O-]` gave COUP-TFII inh -2.
COc1ccc(NC(=O)[C@@H]2CCCN2S(=O)(=O)c2cccc3cccnc23)cc1 was read as COUP-TFII inh 2, CHT PAM inactive, CHT inh inactive, NR2E3 ag-1 0, GalR3 antag -4 and NR2E3 ag-2 15.
Cc1ccc(-c2cnc(C3CC3)o2)cc1S(=O)(=O)Nc1ccccc1 was read as CHT PAM inactive, CHT inh inactive, NR2E3 ag-1 -1 and NR2E3 ag-2 -2.
Screening CCNS(=O)(=O)c1cc(-c2nnc(OC)c3ccccc23)ccc1C returned COUP-TFII inh 4, CHT PAM 7.7*, CHT inh inactive, NR2E3 ag-1 1, GalR3 antag -9, NR2E3 ag-2 15, CHT act confirm -11 and HEK293 MP dye inactive.
Screening CCC(C)(C)n1nnnc1C(c1cccnc1)N1CCN(c2cccc(C(F)(F)F)c2)CC1 (stereo not given) returned COUP-TFII inh 16, CHT PAM inactive, CHT inh inactive, NR2E3 ag-1 -3, GalR3 antag 0, NR2E3 ag-2 -2, CHT act confirm 12* and HEK293 MP dye inactive.
Screening O=C(c1cccc(Cl)c1)N1CCC(=O)N(C(COCc2ccccc2)Cc2ccccc2)CC1 (stereo not given) returned COUP-TFII inh 6, CHT PAM 6.3*, CHT inh inactive, NR2E3 ag-1 4, GalR3 antag -6, NR2E3 ag-2 -12, CHT act confirm 29* and HEK293 MP dye inactive.
For Cc1ccc(-n2c(SCC(=O)Nc3ccccc3-c3ccccc3)nnc2-c2ccccn2)cc1 the results were COUP-TFII inh -16.
Screening COC(=O)[C@H](C(C)C)N1CCc2nnn(CC3CCCCC3)c2-c2ccccc2S1(=O)=O returned COUP-TFII inh 21.
For COc1ccc(CN(Cc2ccc(C(=O)O)cc2)C(=S)Nc2ccccc2C)cc1OC the results were COUP-TFII inh -3, CHT PAM inactive, CHT inh inactive, NR2E3 ag-1 1, GalR3 antag -4 and NR2E3 ag-2 -1.
O=C(COc1ccc([N+](=O)[O-])cc1)N(Cc1ccccc1)Cc1ccccc1 was read as COUP-TFII inh 1, CHT PAM inactive, CHT inh inactive, NR2E3 ag-1 -1, GalR3 antag -2, NR2E3 ag-2 -12, CHT act confirm 24* and HEK293 MP dye inactive.
